This note sets out measurements from ChEMBL document CHEMBL5038573, “Total Synthesis of Laucysteinamide A, a Monomeric Congener of Somocystinamide A” (J Nat Prod, 2021).

Series [1] in a line: (§1) Toxicity in brine shrimp assessed as induction of lethality incubated for 24 hrs by microscopic analysis. It counts as organism-based, Artemia salina. To be noted: Artemia salina (brine shrimp).
The subject of a further series is NCI-H460. The series is described as follows: Cytotoxicity against human NCI-H460 cells assessed as cell growth inhibition incubated for 48 hrs by MTT assay. It counts as functional, cell-based. Summed up:
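NCI-H460 cells seeded at 6.66 × 10³ cells/mL in RPMI 1640 with FBS and grown 24 h (37 °C, 5% CO₂). Nine half-log dilutions (top 127–300 μM) added, final 1% v/v DMSO and PEG400, six replicates per concentration. After 48 h, MTT for 25 min, then dissolved in DMSO and read at 570 and 630 nm.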

The next series relates to A549. The series is described as follows: Cytotoxicity against human A549 cells assessed as cell growth inhibition incubated for 48 hrs by MTT assay. It counts as functional, cell-based. To be noted: A549, 48 h. (In general: Formazan colour is commonly taken as a measure of viable cells.)
Another series relates to Artemia salina. The series is described as §1. The series is classed as organism-based.
The mark [2] stands for this setting: Homo sapiens, NCI-H460, 48 h, read-out: IC50.

The term IC50 denotes the midpoint of a concentration-inhibition curve.

Regarding `C=CC/C=C/N(C)C(=O)c1ccccc1`, in series [1], the concentration for half-maximal inhibition (IC50) at 24 h is over 100 µM. In addition, in the series with NCI-H460 (setting [2]), the 50% inhibitory concentration (IC50) was over 300 µM.

For `C=CC/C=C/N(C)C(=O)CCCCCCCC/C=C/[C@H](CSSC[C@@H](/C=C/CCCCCCCCC(=O)N(C)/C=C/CC=C)NC(C)=O)NC(C)=O`, in series [1], the half-inhibitory concentration (IC50) at 24 h is over 130 µM. The IC50 was 46 nM in the series with A549 and “Not Active” in the series with NCI-H460 (nci-h460).

As for `C=CC/C=C/N(C)C(=O)CCC`, the half-inhibitory concentration (IC50) at 24 h in series [1] was over 100 µM. In the series on NCI-H460 (setting [2]), the IC50 was over 248 µM.

Regarding `CCC/C=C/N(C)C(=O)CCCCCCCCCC/C=C/[C@@H]1CSC(C)=N1`, the IC50 result in the series on Artemia salina is “Not Active”; in the series on NCI-H460 (setting [2]) it was 33 µM.

Take `C=CC/C=C/N(C)C(=O)CCCCCCCCCC/C=C/[C@@H]1CSC(C)=N1`: the concentration for half-maximal inhibition (IC50) at 24 h in series [1] is over 100 µM. Further, the concentration for half-maximal inhibition (IC50) in the series with NCI-H460 (setting [2]) was 20 µM.
